PAFAH1B2 inh = PAFAH1B2 (human) inhibition | recombinant PAFAH1B2, FP-rhodamine activity probe, fluorescence polarization | inhibition, % at 3.39 µM | 1.2% of 340,000 active;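 active = inhibition above the mean of all tested compounds plus 3 SD, cut at about 24% in these data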
PAFAH1B3 FP inh = inhibitors of human PAFAH1B3. recombinant PAFAH1B3, FP-rhodamine probe, fluorescence polarization. Q15102. inhibition, % at 3.39 µM. 0.28% of 340,000 active;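 active = inhibition above the screen-wide average of all tested compounds plus 3 SD, cut at about 25% in these data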
PAFAH2 inh = PAFAH2 (human) inhibition; Q99487; recombinant PAFAH2, FP-rhodamine activity probe, fluorescence polarization; inhibition, % at 3.39 µM; 0.99% of 340,000 active;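 active = inhibition above the mean over all tested compounds plus 3 SD, cut at about 30% in these data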;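 also: inhibitors block probe labeling of enzyme so polarization drops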
IMP-1 inh = inhibitors of Pseudomonas aeruginosa IMP-1 metallo-beta-lactamase; purified IMP-1, nitrocefin hydrolysis, epi-absorbance fluorescence; AID 1556; 0.45% of 290,000 active; inhibition, % at 5.6 µM;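 active = inhibition above the mean plus 3 SD of all compounds in the same screening run, cut at about 4.5% in these data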
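Material – recombinant IMP-1 enzyme, purified · Amount – IMP-1 0.2 nM before substrate addition · Medium – HEPES buffer pH 7.1 with ZnSO4 and Brij 35 · Timing – 25 °C, 15 min preincubation, 25 min reaction · Measured by – plate fluorescence quenching by hydrolysis product, ex 480/em 530 nm · Read-out – percent enzyme inhibition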
VIM-2 inh = inhibitors of Pseudomonas aeruginosa VIM-2 metallo-beta-lactamase; 0.89% of 290,000 active; AID 1527; purified VIM-2, nitrocefin hydrolysis, epi-absorbance fluorescence; inhibition, % at 5.6 µM;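 active = inhibition above the mean of all tested compounds plus 3 SD, cutoff set per screening run, cut at about 7.5% in these data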;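 also: red hydrolysis product quenches plate fluorescence so inhibitors raise well fluorescence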
pPAFAH inh = inhibitors of human plasma PAF acetylhydrolase (pPAFAH); Q13093; recombinant pPAFAH, FP-rhodamine probe fluorescence polarization; inhibition, % at 3.39 µM; 1.5% of 330,000 active; AID 463082;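 active = inhibition above the mean inhibition across the screen plus 3 SD, cut at about 25% in these data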;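 also: inhibitors block binding of the rhodamine activity-based probe so polarization drops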
Target sequence (Q13093 whole entry, looked up): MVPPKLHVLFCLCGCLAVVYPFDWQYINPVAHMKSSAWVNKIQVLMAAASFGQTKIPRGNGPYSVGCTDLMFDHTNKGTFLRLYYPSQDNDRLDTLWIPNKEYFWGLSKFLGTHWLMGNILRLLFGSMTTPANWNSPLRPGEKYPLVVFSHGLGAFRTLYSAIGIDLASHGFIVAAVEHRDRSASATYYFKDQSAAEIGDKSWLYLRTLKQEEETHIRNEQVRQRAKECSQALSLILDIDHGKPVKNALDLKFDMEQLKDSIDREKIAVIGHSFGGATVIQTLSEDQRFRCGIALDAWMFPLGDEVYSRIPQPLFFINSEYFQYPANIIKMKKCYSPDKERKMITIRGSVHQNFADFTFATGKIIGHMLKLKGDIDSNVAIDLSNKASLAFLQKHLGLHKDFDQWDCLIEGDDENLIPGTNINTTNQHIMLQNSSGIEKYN
Large screens that a line does not name were inactive. Most compounds without a hit are left out; they make up all but 3.6% or so of the library.

COc1cccc2cc(CC(=O)c3ccccc3)c(=O)oc12	none
Cc1ccsc1C(=O)OCC(=O)Nc1nnc(-c2ccccc2)o1	none (no result: IMP-1 inh, VIM-2 inh)
COc1ccc(CN2CCN(C(=O)CCC(=O)c3ccc(C)s3)CC2)cc1OC	none (no result: IMP-1 inh, VIM-2 inh)
O=C(CSCc1ccco1)c1ccc(Cl)s1	pPAFAH inh 25 (no result: PAFAH1B2 inh, PAFAH1B3 FP inh, PAFAH2 inh)
O=C(COc1ccc2c3c(c(=O)oc2c1)CCCC3)N1CCN(c2ccc(F)cc2)CC1	none
CN(C)CCOc1ccc(C(C)(C)c2ccccc2)cc1	none
O=S1(=O)c2ccccc2N=NN1Cc1cc(Cl)cc(Cl)c1	pPAFAH inh 33.4 (no result: PAFAH1B2 inh, PAFAH1B3 FP inh, PAFAH2 inh)
O=C(COc1ccc([N+](=O)[O-])cc1)Nc1ccc2c(c1)CCC2	none (no result: IMP-1 inh, VIM-2 inh)
O=C(O)c1cc(NN=Nc2cccc([N+](=O)[O-])c2)cc([N+](=O)[O-])c1	pPAFAH inh 27.0
CC(NCc1ccc(OCc2ccc(Cl)cc2)cc1)C(O)c1ccccc1 (configuration not stated)	PAFAH1B2 inh 63.6
COc1ccc(C(C#N)=C2C=CC(=NO)C(C)=C2Cl)cc1	none (no result: IMP-1 inh, VIM-2 inh, pPAFAH inh)
Cc1ccc(NS(=O)(=O)c2ccc3c(c2)oc(=O)n3C)cc1F	pPAFAH inh 31
O=C(NCCCN1CCOCC1)c1cc2c([nH]c3ccccc32)c(-c2cccc(Br)c2)n1	VIM-2 inh 12
Cc1ccccc1NC(=O)c1c(C)[nH]c(=S)c(C#N)c1-c1ccc(Cl)cc1	none (no result: PAFAH1B2 inh, PAFAH1B3 FP inh, PAFAH2 inh)
COc1ccc(-c2cc3c(=O)n(CC(=O)N4CCCC4)ncn3n2)cc1	none
COc1ccc(-n2c(SCCNCCO)nc3sc4c(c3c2=O)CCCC4)cc1	none
Cc1ccc(CC(=O)Nc2ncc([N+](=O)[O-])s2)cc1	none
CCCn1c(=O)c2ccccc2n2c(Sc3nnnn3-c3ccccc3)nnc12	pPAFAH inh 27
O=[N+]([O-])c1ccc(Sc2cccc[n+]2[O-])c2nonc12	PAFAH1B2 inh 56, PAFAH1B3 FP inh 83, PAFAH2 inh 90 (no result: pPAFAH inh)
Cc1cc(C(=O)C(C)OC(=O)C2=NNC(=O)CC2)c(C)n1-c1ccc(OC(F)F)cc1 (configuration not stated)	IMP-1 inh 5.2
CCOc1ccc(N2CC(C(=O)Nc3cc(S(=O)(=O)N4CCCCC4)ccc3C)CC2=O)cc1 (configuration not stated)	none (no result: IMP-1 inh, VIM-2 inh)
CCn1c(=O)n(CC)c2cc(N3CCCC3)c(NC(=O)c3cccc(OC)c3)cc21	none
c1csc(C2Nc3cccc4cccc(c34)N2)c1	PAFAH1B3 FP inh 30.2
CN1c2ccccc2C(C)(C)C12C=Nc1c(ccc3ccccc13)O2 (configuration not stated)	none
CC(C)(C)Cc1nnc(NS(=O)(=O)c2ccc(F)cc2)s1	PAFAH1B2 inh 30.5
O=C(NC1CCCCC1)c1cccc(OCc2ccccc2)c1	none
NS(=O)(=O)c1ccc(NC(=O)COC(=O)c2ccc([N+](=O)[O-])s2)cc1	PAFAH1B3 FP inh 30, PAFAH2 inh 43, pPAFAH inh 33
C=CCC(NC(C)c1ccccc1)c1ccco1 (configuration not stated)	IMP-1 inh 8.4
COc1ccc(/C=C/C(=O)OCC(=O)c2ccccc2F)cc1	none (no result: IMP-1 inh, VIM-2 inh)
CN1CCN(C(=O)c2ccccc2NC(=O)c2sc3ccccc3c2Cl)CC1	none
Cc1ccccc1-n1c(-c2ccoc2C)n[nH]c1=S	VIM-2 inh 8.6
O=C(NCCc1ccc(Cl)cc1)C1CCC(=O)N1Cc1ccc(F)cc1 (configuration not stated)	PAFAH1B2 inh 28
CN(C(=O)c1ccc(NC(=O)Cc2cccc(NC(=O)C3CCN(C(=O)C4CCCCC4)CC3)c2)cc1)C1CCCC1	none (no result: IMP-1 inh, VIM-2 inh)
CN(C1=C(NC(=O)c2ccccc2)C(=O)c2ccccc2C1=O)C1CCS(=O)(=O)C1 (configuration not stated)	PAFAH1B3 FP inh 51, PAFAH2 inh 38
COc1ccc(S(=O)(=O)N(C)C[C@H]2Oc3ccc(NS(=O)(=O)c4ccccc4)cc3CC(=O)N([C@H](C)CO)C[C@@H]2C)cc1	none (no result: IMP-1 inh, VIM-2 inh)
O=C(COC(=O)c1cccnc1Cl)NCc1cccs1	none
COc1cccc(S(=O)(=O)Nc2ccc3c(c2)OCCO3)c1	none (no result: pPAFAH inh)
